# Measurements from ChEMBL document CHEMBL1121685, “Development of new mitomycin C and porfiromycin analogues” (J Med Chem, 1981).
# How the values were obtained:
# Mus musculus [1] = test: Effect of compound on total white blood cell count in BDG1 male mice, after intraperitoneal administration at a dose of 44.25 mg/kg on day 5; assay type: functional
# Summary of the method: (§1)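 Single ip dose given on day 0 to BDG₁ male mice. Total white blood cell count measured on days 3, 5 and 7, expressed as % change from control. Highest dose was at the LD₅₀, or at twice the optimal dose where so footnoted. Significance reported at p ≤ 0.05 and p ≤ 0.01. D marks death of one or more mice.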
# Mus musculus [2] = test: Effect of compound on total white blood cell count in BDG1 male mice, after intraperitoneal administration at a dose of 33.18 mg/kg on day 7; assay type: functional
# Summary of the method: (§2)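 Single ip dose given on day 0 to BDG1 male mice over a descending dose series. Total white blood cell count is expressed as % change from untreated control on days 3, 5 and 7. Significance is flagged at p ≤ 0.05 and p ≤ 0.01.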
# Mus musculus [3] = test: Effect of compound on total white blood cell count in BDG1 male mice, after intraperitoneal administration at a dose of 33.18 mg/kg on day 3; assay type: functional; summary of the method: as §2
# Mus musculus [4] = test: Effect of compound on total white blood cell count in BDG1 male mice, after intraperitoneal administration at a dose of 33.18 mg/kg on day 5; assay type: functional; summary of the method: as §2
# Mus musculus [5] = test: Effect of compound on total white blood cell count in BDG1 male mice, after intraperitoneal administration at a dose of 44.25 mg/kg on day 7; assay type: functional; summary of the method: as §1
# Mus musculus [6] = test: Effect of compound on total white blood cell count in BDG1 male mice, after intraperitoneal administration at a dose of 44.25 mg/kg on day 3; assay type: functional; summary of the method: as §1
# Mus musculus [7] = test: Effect of compound on total white blood cell count in BDG1 male mice, after intraperitoneal administration at a dose of 59.0 mg/kg on day 3; assay type: functional; summary of the method: as §1
# Mus musculus [8] = test: Effect of compound on total white blood cell count in BDG1 male mice, after intraperitoneal administration at a dose of 59.0 mg/kg on day 5; assay type: functional; summary of the method: as §1
# Mus musculus [9] = test: Effect of compound on total white blood cell count in BDG1 male mice, after intraperitoneal administration at a dose of 59.0 mg/kg on day 7; assay type: functional; summary of the method: as §1
# Mus musculus [10] = test: Minimum effective dose that show activity against P-388 murine leukemia cells in CDF1 female mice, after intraperitoneal administration (optimal dose is 25.6 mg/kg); assay type: functional; settings: P388, ip, read-out: MED
# Summary of the method: (§3)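 10⁶ P-388 ascites cells implanted ip in CDF₁ female mice. Six mice per dose, 10 saline-injected controls, and a concurrent mitomycin C reference group. %T/C = median survival time of treated/control × 100. MED is the lowest dose giving %T/C > 125. Therapeutic ratio = optimal dose/MED.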
# Mus musculus [11] = test: Antitumor activity against P-388 murine leukemia cells in CDF1 female mice after intraperitoneal administration at the specified optimal dose of 25.6 mg/kg; assay type: functional
# [12] = Therapeutic ratio is expressed as ratio of optimal dose and minimum effective dose; assay type: ADME; settings: mouse; read-out: TR; summary of the method: as §3
# Mus musculus [13] = test: Effect of compound on total white blood cell count in BDG1 male mice, after intraperitoneal administration at a dose of 5.03 mg/kg on day 5; assay type: functional; summary of the method: as §1
# Mus musculus [14] = test: Effect of compound on total white blood cell count in BDG1 male mice, after intraperitoneal administration at a dose of 5.03 mg/kg on day 7; assay type: functional; summary of the method: as §1
# Mus musculus [15] = test: Effect of compound on total white blood cell count in BDG1 male mice, after intraperitoneal administration at a dose of 5.03 mg/kg on day 3; assay type: functional; summary of the method: as §1
# Mus musculus [16] = test: Effect of compound on total white blood cell count in BDG1 male mice, after intraperitoneal administration at a dose of 2.83 mg/kg on day 7; assay type: functional; summary of the method: as §2
# Mus musculus [17] = test: Effect of compound on total white blood cell count in BDG1 male mice, after intraperitoneal administration of a compound of 2.83 mg/kg on day 3; assay type: functional
# Mus musculus [18] = test: Effect of compound on total white blood cell count in BDG1 male mice, after intraperitoneal administration at a dose of 3.77 mg/kg on day 3; assay type: functional; summary of the method: as §2
# Mus musculus [19] = test: Effect of compound on total white blood cell count in BDG1 male mice, after intraperitoneal administration at a dose of 3.77 mg/kg on day 5; assay type: functional; summary of the method: as §2
# Mus musculus [20] = test: Effect of compound on total white blood cell count in BDG1 male mice, after intraperitoneal administration at a dose of 3.77 mg/kg on day 7; assay type: functional; summary of the method: as §2
# Mus musculus [21] = test: Effect of compound on total white blood cell count in BDG1 male mice, after intraperitoneal administration at a dose of 6.7 mg/kg on day 3; assay type: functional; summary of the method: as §1
# Mus musculus [22] = test: Effect of compound on total white blood cell count in BDG1 male mice, after intraperitoneal administration at a dose of 6.7 mg/kg on day 5; assay type: functional; summary of the method: as §1
# Mus musculus [23] = test: Effect of compound on total white blood cell count in BDG1 male mice, after intraperitoneal administration at a dose of 6.7 mg/kg on day 7; assay type: functional; summary of the method: as §1
# Mus musculus [24] = test: Effect of compound on total white blood cell count in BDG1 male mice, after intraperitoneal administration at a dose of 2.83 mg/kg on day 5; assay type: functional; summary of the method: as §2
# Mus musculus [25] = test: Minimum effective dose that show activity against P-388 murine leukemia cells in CDF1 female mice, after intraperitoneal administration (optimal dose is 3.2 mg/kg); assay type: functional; settings: P388, ip, read-out: MED; summary of the method: as §3
# Mus musculus [26] = test: Antitumor activity against P-388 murine leukemia cells in CDF1 female mice after intraperitoneal administration at the specified optimal dose of 3.2 mg/kg; assay type: functional
structure (smiles),measurement,setting,value
C#CCNC1=C(C)C(=O)C2=C(C1=O)[C@H](COC(N)=O)C1(OC)[C@H]3[C@@H](CN21)N3C (some centres not stated),Change,Mus musculus [1],-69%
same,Change,Mus musculus [2],-49%
same,Change,Mus musculus [3],-64%
same,Change,Mus musculus [4],-66%
same,Change,Mus musculus [5],-67%
same,Change,Mus musculus [6],-74%
same,Change,Mus musculus [7],-80%
same,Change,Mus musculus [8],-84%
same,Change,Mus musculus [9],-77%
same,minimal effective dose,Mus musculus [10],1.6 mg/kg
same,T/C,Mus musculus [11],300%
same,selectivity ratio,[12],16
COC12[C@@H](COC(N)=O)C3=C(C(=O)C(C)=C(N4CC4C)C3=O)N1C[C@@H]1[C@H]2N1C (some centres not stated),Change,Mus musculus [13],-44%
same,Change,Mus musculus [14],-4%
same,Change,Mus musculus [15],-31%
same,Change,Mus musculus [16],2%
same,Change,Mus musculus [17],-31%
same,Change,Mus musculus [18],-30%
same,Change,Mus musculus [19],-25%
same,Change,Mus musculus [20],-11%
same,Change,Mus musculus [21],-28%
same,Change,Mus musculus [22],-49%
same,Change,Mus musculus [23],-37%
same,Change,Mus musculus [24],-21%
same,minimal effective dose,Mus musculus [25],0.4 mg/kg
same,T/C,Mus musculus [26],163%
same,selectivity ratio,[12],8
